Source: ChEMBL document CHEMBL3259628, “Discovery of novel 2-((pyridin-3-yloxy)methyl)piperazines as α7 nicotinic acetylcholine receptor modulators for the treatment of inflammatory disorders” (J Med Chem, 2014)
Active and inactive are the calls of the source. No cut-off for these calls is given here.

Assays:
[1] = biological target: Neuronal acetylcholine receptor subunit alpha-7 (Rattus norvegicus, UniProt Q05941); assay: Inhibition of biotinylated alpha-bungarotoxin binding to alpha7 nAChR in rat PC12 cells by FACS analysis; type: cell-based, PC-12
Summary of the method: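 Rat PC12 cells in binding buffer (PBS, 1.0% FBS, 0.02% sodium azide), 0.1% DMSO; biotinylated α-bungarotoxin 10 nM final, 1 h at room temperature; nonspecific binding defined with 1.5 μM unlabeled toxin. After washing, phycoerythrin-streptavidin 1.0 μg/mL final, 15 min in the dark; read by FACS. Screened at 10 and 1 μM, then eight-point 3-fold dilution IC50; mean of two or more experiments.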

[2] = biological target: Acetylcholine receptor; alpha1/beta1/delta/gamma (Homo sapiens) (UniProt P02708+P07510+P11230+Q07001); assay: Inhibition of alpha1beta1gammadelta nAChR (unknown origin) at 10 uM; type: protein-complex assay
Summary of the method: (§1)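 Receptor, ion channel and transporter binding panel run at Cerep in duplicate. Percent inhibition measured at 10 μM compound.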

[3] = biological target: T1, 5-hydroxytryptamine receptor 3A (Homo sapiens) (UniProt P46098); assay: Inhibition of 5-HT3 receptor (unknown origin) at 10 uM; summary of the method: as §1
T1 sequence (whole entry): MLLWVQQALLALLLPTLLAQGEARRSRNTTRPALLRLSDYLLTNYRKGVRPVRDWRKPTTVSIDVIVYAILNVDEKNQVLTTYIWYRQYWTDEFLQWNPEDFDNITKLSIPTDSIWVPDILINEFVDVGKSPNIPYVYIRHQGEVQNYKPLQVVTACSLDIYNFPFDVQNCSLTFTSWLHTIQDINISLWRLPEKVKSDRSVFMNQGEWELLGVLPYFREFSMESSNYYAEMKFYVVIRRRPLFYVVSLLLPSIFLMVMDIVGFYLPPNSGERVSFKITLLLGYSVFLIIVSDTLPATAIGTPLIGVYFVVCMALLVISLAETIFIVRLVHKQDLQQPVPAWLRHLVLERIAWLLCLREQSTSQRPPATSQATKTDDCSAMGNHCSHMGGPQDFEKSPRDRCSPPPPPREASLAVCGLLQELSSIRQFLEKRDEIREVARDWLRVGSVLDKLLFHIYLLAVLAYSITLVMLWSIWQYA

[4] = biological target: T2, Neuronal acetylcholine receptor; alpha4/beta2 (Homo sapiens, UniProt P17787+P43681); assay: Inhibition of human alpha4beta2 nAChR at 10 uM by binding assay
[5] = biological target: T3, Neuronal acetylcholine receptor subunit alpha-7 (Homo sapiens, UniProt P36544); assay: Agonist activity at human alpha7 nAChR expressed in Xenopus oocytes by voltage clamp method; type: cell-based
[6] = biological target: T2, Neuronal acetylcholine receptor; alpha4/beta2; assay: Agonist activity at human alpha4beta2 nAChR expressed in Xenopus oocytes by voltage clamp method; type: cell-based
CYP1A2 = biological target: T4, CYP1A2 (Homo sapiens, UniProt P05177); assay: Inhibition of CYP1A2 (unknown origin) at 10 uM; type: ADME
T4 sequence (P05177 whole entry): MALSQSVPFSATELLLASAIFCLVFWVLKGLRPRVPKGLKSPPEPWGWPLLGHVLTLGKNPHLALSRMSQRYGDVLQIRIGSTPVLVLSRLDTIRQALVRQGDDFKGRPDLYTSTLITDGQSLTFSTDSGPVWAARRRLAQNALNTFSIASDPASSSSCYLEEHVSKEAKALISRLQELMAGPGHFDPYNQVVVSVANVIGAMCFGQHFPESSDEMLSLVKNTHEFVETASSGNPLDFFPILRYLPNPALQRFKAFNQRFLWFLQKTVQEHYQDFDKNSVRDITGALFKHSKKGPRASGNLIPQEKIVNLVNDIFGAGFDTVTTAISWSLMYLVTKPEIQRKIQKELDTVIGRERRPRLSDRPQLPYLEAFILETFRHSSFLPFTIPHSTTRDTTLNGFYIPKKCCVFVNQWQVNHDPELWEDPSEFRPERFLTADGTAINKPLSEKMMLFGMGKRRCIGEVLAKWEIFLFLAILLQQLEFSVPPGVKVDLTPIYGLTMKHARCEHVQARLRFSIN
Summary of the method: (§2)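 Each of five Cyp isoforms assayed with single probe substrates rather than a substrate cocktail. Run in duplicate at Cerep. IC50 lines come from a 5-concentration titration curve.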

CYP2C9 = CYP2C9 (Homo sapiens, UniProt P11712); assay: Inhibition of CYP2C9 (unknown origin) at 10 uM; type: ADME; summary of the method: as §2
CYP2C19 = CYP2C19 (Homo sapiens, UniProt P33261); assay: Inhibition of CYP2C19 (unknown origin) at 10 uM; type: ADME; summary of the method: as §2
CYP2D6 = CYP2D6 (Homo sapiens, UniProt P10635); assay: Inhibition of CYP2D6 (unknown origin) at 10 uM; type: ADME; summary of the method: as §2
CYP3A4 = CYP3A4 (Homo sapiens, UniProt P08684); assay: Inhibition of CYP3A4 (unknown origin) at 10 uM; type: ADME; summary of the method: as §2
[7] = biological target: Adenosine receptor A2a (Homo sapiens) (UniProt P29274); assay: Inhibition of adenosine A2a receptor (unknown origin) at 10 uM; summary of the method: as §1
[8] = Half life in mouse at 1 mg/kg, iv; type: ADME, organism-based; design: dose 1 mg/kg, route intravenous; conditions: in vivo
[9] = Clearance in mouse at 1 mg/kg, iv; type: ADME, organism-based; design: dose 1 mg/kg, route intravenous; conditions: in vivo
[10] = Oral bioavailability in mouse at 5 mg/kg; type: ADME, organism-based; conditions: in vivo
[11] = Half life in mouse at 5 mg/kg, po; type: ADME, organism-based; design: dose 5 mg/kg, route oral; conditions: in vivo
[12] = Cmax in mouse at 5 mg/kg, po; type: ADME, organism-based; design: dose 5 mg/kg, route oral; conditions: in vivo
Mus musculus [13] = assay: (§3) Antiinflammatory activity against ovalbumin-induced allergic lung inflammation BALB/c mouse model assessed as reduction in total blood cells in brochoalveolar lavage fluid at 5 mg/kg, po qd administered on day 29 to 31 post ovalbumin challenge measured 8 hrs post last challenge relative to vehicle-treated control; type: functional
Summary of the method: (§4)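 Balb/c mice sensitized with ovalbumin by IP injection on days 1 and 14, then challenged intranasally with 100 μg ovalbumin on days 29, 30 and 31. Compound in saline given orally starting 30 min before each challenge; groups of six mice. Sham groups were saline-sensitized and allergen-challenged. BAL taken 8 h after the last challenge, with differential cell counts on slides.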

Mus musculus [14] = assay: as §3, with “1” for “5”; type: functional; summary of the method: as §4
Mus musculus [15] = assay: as §3, with “neutrophils” for “total blood cells”; type: functional; conditions: Bronchoalveolar lavage; summary of the method: as §4
Mus musculus [16] = assay: as §3, with “neutrophils” for “total blood cells”, “1” for “5”; type: functional; conditions: Bronchoalveolar lavage; summary of the method: as §4
Mus musculus [17] = assay: as §3, with “eosinophils” for “total blood cells”, “1” for “5”; type: functional; summary of the method: as §4
Mus musculus [18] = assay: as §3, with “eosinophils” for “total blood cells”; type: functional, organism-based; design: dose 5 mg/kg; summary of the method: as §4
[19] = biological target: T3, Neuronal acetylcholine receptor subunit alpha-7; conditions: 300 uM
[20] = biological target: T2, Neuronal acetylcholine receptor; alpha4/beta2; assay: Inhibition of human alpha4beta2 nAChR by binding assay
hERG (KCNH2) = hERG (KCNH2) (Homo sapiens, UniProt Q12809); assay: Inhibition of human ERG at 1 uM by whole-cell voltage clamp assay
Mus musculus [21] = assay: as §3, with “neutrophils” for “total blood cells”, “1” for “5”, “bid” for “qd”; type: functional; conditions: Bronchoalveolar lavage; summary of the method: as §4
Mus musculus [22] = assay: as §3, with “eosinophils” for “total blood cells”, “1” for “5”, “bid” for “qd”; type: functional; summary of the method: as §4
[23] = biological target: T2, Neuronal acetylcholine receptor; alpha4/beta2; assay: Agonist activity at alpha4beta2 nAChR (unknown origin)
Mus musculus [24] = assay: as §3, with “10” for “5”, “bid” for “qd”; type: functional, organism-based; design: dose 10 mg/kg; summary of the method: as §4
Mus musculus [25] = assay: as §3, with “neutrophils” for “total blood cells”, “10” for “5”, “bid” for “qd”; type: functional, organism-based; design: dose 10 mg/kg; conditions: Bronchoalveolar lavage; summary of the method: as §4
Mus musculus [26] = assay: as §3, with “eosinophils” for “total blood cells”, “10” for “5”, “bid” for “qd”; type: functional, organism-based; design: dose 10 mg/kg; summary of the method: as §4

Sequence of CYP3A4 (P08684 whole entry): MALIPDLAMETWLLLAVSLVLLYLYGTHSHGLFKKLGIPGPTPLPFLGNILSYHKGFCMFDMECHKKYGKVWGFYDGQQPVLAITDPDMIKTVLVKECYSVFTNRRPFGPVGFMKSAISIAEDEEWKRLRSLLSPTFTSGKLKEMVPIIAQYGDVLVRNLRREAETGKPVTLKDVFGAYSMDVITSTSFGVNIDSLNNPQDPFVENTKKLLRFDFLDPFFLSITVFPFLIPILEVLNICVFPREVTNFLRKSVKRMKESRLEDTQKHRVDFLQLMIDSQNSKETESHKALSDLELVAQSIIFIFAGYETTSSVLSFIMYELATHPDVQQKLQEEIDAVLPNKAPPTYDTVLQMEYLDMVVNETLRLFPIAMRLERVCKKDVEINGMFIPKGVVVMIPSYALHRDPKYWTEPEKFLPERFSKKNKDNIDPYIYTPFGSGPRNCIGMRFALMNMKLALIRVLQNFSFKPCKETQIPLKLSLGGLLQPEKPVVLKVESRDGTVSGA
Sequence of CYP2D6 (P10635 whole entry): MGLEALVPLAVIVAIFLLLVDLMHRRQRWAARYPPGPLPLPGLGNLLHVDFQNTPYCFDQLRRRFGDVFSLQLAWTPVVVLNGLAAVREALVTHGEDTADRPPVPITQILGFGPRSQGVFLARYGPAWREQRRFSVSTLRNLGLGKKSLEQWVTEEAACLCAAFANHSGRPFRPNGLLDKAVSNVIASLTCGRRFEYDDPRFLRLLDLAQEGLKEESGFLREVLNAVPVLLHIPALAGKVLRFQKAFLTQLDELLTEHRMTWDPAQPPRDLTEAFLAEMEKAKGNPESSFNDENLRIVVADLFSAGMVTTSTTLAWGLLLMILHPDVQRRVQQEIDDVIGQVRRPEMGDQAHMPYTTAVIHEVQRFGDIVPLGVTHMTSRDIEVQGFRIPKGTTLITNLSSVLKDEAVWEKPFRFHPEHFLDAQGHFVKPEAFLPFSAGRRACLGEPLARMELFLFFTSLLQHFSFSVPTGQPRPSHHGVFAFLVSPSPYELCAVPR
Sequence of CYP2C9 (P11712 whole entry): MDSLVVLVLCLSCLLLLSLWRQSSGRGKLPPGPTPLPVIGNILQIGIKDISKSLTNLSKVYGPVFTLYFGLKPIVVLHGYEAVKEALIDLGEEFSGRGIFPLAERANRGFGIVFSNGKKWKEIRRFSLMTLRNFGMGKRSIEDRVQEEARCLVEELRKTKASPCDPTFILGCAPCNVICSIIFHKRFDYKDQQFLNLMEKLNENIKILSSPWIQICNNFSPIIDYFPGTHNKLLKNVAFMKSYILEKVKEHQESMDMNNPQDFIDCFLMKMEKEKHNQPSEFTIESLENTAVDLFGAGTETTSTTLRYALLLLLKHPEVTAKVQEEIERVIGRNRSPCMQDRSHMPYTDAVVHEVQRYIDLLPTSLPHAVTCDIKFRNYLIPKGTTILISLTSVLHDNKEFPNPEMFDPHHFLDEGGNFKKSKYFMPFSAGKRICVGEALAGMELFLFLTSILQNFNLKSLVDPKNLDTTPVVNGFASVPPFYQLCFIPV
Sequence of hERG (KCNH2) (Q12809 whole entry): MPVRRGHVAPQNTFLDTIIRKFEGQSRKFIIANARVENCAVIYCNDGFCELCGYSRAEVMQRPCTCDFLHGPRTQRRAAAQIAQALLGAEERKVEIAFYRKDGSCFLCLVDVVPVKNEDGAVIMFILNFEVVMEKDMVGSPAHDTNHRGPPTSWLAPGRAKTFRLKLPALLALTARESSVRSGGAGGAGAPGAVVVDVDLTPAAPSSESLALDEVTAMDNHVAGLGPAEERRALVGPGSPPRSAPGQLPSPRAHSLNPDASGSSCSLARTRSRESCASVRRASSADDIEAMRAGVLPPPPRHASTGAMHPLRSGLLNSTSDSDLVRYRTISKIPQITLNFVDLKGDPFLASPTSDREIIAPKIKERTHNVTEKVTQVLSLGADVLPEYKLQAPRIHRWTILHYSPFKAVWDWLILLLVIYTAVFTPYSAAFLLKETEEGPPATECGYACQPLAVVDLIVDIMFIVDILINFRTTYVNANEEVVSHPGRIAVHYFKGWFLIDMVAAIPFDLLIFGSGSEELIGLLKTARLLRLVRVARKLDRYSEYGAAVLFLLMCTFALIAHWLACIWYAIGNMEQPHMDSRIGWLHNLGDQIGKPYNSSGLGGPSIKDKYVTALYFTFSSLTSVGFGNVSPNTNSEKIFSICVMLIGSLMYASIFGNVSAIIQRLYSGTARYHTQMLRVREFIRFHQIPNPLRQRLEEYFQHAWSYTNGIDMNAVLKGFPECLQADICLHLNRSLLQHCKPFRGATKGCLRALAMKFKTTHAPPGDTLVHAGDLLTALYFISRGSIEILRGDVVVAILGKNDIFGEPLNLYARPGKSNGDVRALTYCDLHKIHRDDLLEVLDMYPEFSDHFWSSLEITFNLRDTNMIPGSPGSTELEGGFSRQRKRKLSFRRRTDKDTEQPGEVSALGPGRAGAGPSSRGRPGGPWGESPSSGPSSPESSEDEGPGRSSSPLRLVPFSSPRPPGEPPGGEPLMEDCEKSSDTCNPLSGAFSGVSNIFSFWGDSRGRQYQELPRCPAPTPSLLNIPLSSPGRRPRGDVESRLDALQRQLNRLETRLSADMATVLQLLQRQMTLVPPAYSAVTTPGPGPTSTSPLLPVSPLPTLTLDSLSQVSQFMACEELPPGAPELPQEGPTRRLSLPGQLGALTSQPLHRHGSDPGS
Sequence of Neuronal acetylcholine receptor subunit alpha-7 (Rattus norvegicus, UniProt Q05941) (Q05941 whole entry): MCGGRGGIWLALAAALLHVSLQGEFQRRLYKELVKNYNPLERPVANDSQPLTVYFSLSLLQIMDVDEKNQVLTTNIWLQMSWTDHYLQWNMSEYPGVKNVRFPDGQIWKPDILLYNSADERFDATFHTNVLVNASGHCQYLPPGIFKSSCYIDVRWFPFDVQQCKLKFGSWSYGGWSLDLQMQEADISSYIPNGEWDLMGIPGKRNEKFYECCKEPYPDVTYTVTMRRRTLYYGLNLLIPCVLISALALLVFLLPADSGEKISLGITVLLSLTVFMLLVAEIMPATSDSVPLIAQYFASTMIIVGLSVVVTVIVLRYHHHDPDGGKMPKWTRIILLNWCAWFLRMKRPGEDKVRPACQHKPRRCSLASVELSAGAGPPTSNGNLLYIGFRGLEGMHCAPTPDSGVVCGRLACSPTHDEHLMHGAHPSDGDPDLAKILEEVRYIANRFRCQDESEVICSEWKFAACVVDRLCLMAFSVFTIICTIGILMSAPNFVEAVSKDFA
Sequence of CYP2C19 (P33261 whole entry): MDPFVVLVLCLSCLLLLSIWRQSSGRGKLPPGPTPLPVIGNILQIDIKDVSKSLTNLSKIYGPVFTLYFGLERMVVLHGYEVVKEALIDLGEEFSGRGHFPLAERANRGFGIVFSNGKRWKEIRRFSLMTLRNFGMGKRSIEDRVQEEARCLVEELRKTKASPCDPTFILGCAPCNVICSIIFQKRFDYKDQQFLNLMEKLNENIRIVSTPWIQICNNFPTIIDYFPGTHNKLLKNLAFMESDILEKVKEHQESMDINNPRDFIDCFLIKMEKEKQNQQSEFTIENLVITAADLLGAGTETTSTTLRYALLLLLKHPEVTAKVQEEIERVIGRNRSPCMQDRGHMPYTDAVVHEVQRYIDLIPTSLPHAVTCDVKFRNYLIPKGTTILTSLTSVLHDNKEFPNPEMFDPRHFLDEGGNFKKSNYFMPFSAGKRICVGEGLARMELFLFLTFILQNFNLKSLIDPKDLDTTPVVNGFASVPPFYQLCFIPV
T2 sequence (P17787 whole entry): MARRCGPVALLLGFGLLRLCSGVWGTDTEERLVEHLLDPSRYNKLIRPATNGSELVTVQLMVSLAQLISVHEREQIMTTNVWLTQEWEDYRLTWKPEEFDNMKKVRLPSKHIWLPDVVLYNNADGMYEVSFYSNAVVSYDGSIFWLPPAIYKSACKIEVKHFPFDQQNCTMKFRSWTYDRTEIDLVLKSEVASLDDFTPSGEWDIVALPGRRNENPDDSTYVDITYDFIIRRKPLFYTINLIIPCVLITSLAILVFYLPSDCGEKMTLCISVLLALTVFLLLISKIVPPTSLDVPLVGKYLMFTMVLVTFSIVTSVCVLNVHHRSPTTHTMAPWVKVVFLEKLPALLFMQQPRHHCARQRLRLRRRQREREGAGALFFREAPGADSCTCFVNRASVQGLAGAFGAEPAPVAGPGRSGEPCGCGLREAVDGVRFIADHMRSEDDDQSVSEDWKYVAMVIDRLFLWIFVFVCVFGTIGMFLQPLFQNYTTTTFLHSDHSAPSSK
T2 sequence (P43681 whole entry): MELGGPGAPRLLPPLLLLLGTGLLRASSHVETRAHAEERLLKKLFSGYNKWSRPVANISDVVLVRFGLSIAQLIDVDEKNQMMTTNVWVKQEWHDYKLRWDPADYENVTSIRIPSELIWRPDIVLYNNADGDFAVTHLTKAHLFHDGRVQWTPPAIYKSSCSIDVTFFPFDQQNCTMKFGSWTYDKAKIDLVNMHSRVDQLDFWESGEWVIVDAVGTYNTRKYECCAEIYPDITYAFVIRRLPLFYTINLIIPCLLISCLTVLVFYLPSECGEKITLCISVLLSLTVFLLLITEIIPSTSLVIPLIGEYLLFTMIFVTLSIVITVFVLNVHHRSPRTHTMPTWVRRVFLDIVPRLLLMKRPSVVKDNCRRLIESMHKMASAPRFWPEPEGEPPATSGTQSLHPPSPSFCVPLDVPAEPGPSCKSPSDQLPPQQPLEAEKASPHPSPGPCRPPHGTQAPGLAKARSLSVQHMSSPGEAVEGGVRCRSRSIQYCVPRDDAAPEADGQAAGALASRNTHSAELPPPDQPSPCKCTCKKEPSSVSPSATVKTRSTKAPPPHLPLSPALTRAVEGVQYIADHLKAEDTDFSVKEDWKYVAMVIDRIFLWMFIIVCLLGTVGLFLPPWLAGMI

Row | Compound | IC50 [1] | inhibition [2] | inhibition [3] | inhibition [4] | inhibition at 10 µM (CYP1A2) | inhibition at 10 µM (CYP2C9) | inhibition at 10 µM (CYP2C19) | inhibition at 10 µM (CYP2D6) | inhibition at 10 µM (CYP3A4) | inhibition at 1 µM (hERG (KCNH2)) | also measured
1 | Brc1ccc2oc(N3CCNC[C@@H]3COc3cccnc3)nc2c1 | 67 nM | -3% | 100% | 96% | – | – | – | – | – | – | –
2 | Cl.c1cncc(OC[C@H]2CNCCN2c2nc3ncccc3o2)c1 | 5.5 nM | 1% | 43% | – | 25% | 22% | 9% | 1% | 5% | – | EC50 [5]: 200 nM; Activity [6]: inactive; inhibition [7]: 50%; half-life [8]: 19 min; clearance [9]: 72 mL/min/kg; bioavailability [10]: 50%; half-life [11]: 98 min; Cmax [12]: 2530 nM; inhibition in vivo at 5 mg/kg (Mus musculus [13]): 60%; inhibition in vivo at 1 mg/kg (Mus musculus [14]): 60%; inhibition in vivo at 5 mg/kg (Mus musculus [15]): 78%; inhibition in vivo at 1 mg/kg (Mus musculus [16]): 90%; inhibition in vivo at 1 mg/kg (Mus musculus [17]): 64%; inhibition (Mus musculus [18]): inactive; Emax [19]: 85%; IC50 [20]: 58 nM
3 | COc1ccc2nc(N3CCNC[C@@H]3COc3cccnc3)sc2c1 | 46 nM | 9% | 99% | 83% | 63% | 33% | 78% | 50% | 49% | 36% | –
4 | COc1ccc(NC(=O)N2CCNC[C@H]2COc2cccnc2)cc1 | 18000 nM | 2% | 7% | – | – | – | – | – | – | – | inhibition (Mus musculus [21]): inactive; inhibition (Mus musculus [22]): inactive
5 | c1cncc(OC[C@@H]2CCN2)c1 | – | – | – | – | – | – | – | – | – | – | Ki [23]: 0.052 nM
6 | c1cncc(OCC2CNCCN2c2nc3ccccc3o2)c1 (racemic) | 106 nM | -2% | 95% | 89% | 36% | 20% | 24% | 87% | 17% | 22% | –
7 | Fc1cccc2sc(N3CCNCC3COc3cccnc3)nc12 (racemic) | 17 nM | 20% | 99% | 53% | 63% | 28% | 60% | 60% | 75% | 19% | –
8 | Fc1cc(F)c2nc(N3CCNCC3COc3cccnc3)sc2c1 (racemic) | 19 nM | 12% | 91% | 45% | 67% | 26% | 70% | 72% | 83% | 36% | –
9 | COc1ccc(OC(=O)N2CCNCC2COc2cccnc2)cc1 (racemic) | 11 nM | 2% | 39% | 90% | – | – | – | – | – | – | –
10 | COc1ccc(NC(=O)N2CCNCC2COc2cccnc2)cc1 (racemic) | 60 nM | -8% | 23% | 33% | 11% | 14% | 17% | 0% | 7% | 15% | inhibition (Mus musculus [24]): Active; inhibition (Mus musculus [25]): Active; inhibition (Mus musculus [26]): Active
11 | COc1ccc(NC(=O)N2CCNCC2COc2cccnc2)cc1Cl (racemic) | 45 nM | 17% | 40% | 23% | 20% | 10% | 47% | 25% | 66% | 17% | –
12 | Cc1cc(NC(=O)N2CCNCC2COc2cccnc2)ccc1Br (racemic) | 14 nM | 23% | 80% | 15% | 48% | 21% | 51% | 85% | 80% | 27% | –
13 | O=C(Nc1ccc(Br)cc1F)N1CCNCC1COc1cccnc1 (racemic) | 42 nM | 7% | 47% | 30% | 13% | 7% | 32% | 41% | 58% | 18% | –
14 | O=C(c1ccccc1)c1ccc(NC(=O)N2CCNCC2COc2cccnc2)cc1 (racemic) | 41 nM | 10% | 16% | 18% | 16% | 62% | 49% | 7% | 23% | 40% | –
